In one data set the target is T1, Cytochrome P450 1A2 (Homo sapiens, UniProt P05177).
T1 sequence (P05177 whole entry): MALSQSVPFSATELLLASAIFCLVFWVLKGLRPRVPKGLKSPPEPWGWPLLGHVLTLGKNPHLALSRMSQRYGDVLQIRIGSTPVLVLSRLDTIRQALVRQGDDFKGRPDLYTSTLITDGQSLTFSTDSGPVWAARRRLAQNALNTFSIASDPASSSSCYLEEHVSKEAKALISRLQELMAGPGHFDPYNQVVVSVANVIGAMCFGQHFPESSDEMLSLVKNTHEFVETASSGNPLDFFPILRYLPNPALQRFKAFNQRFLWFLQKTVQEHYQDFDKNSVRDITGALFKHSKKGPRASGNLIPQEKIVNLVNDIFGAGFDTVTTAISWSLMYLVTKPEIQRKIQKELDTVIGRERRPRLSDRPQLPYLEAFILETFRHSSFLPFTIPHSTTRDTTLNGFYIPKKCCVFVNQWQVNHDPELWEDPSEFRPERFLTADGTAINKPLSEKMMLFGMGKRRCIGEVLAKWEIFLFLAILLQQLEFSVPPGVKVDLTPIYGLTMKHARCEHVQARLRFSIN
The data set is described as follows: Drug metabolism assessed as human CYP1A2-mediated formation of 12-OHNVP at 10 uM pre-incubated for 30 mins followed by addition of NADPH regenerating reagents by uHPLC-MS analysis. The settings on record: recombinant enzyme. The class given is ADME. The gist of the method:
(§1)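 Insect-cell microsomes with single cDNA-expressed human P450 (100 nM) in 0.1 M potassium phosphate; 10 μM substrate prewarmed 5 min at 37 °C with NADPH-regenerating system, reaction started by adding microsomes; 30 min at 37 °C, 0.1% DMSO. Stopped, dried, reconstituted in methanol; triple-quadrupole SRM (12-OH 283.1→223.0, 2-OH 283.1→160.9, 3-OH 283.1→241.9), peak height; three replicates, mean ± SD.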

A further data set concerns the target T2, Cytochrome P450 2B6 (Homo sapiens, UniProt P20813).
T2 sequence (P20813 whole entry): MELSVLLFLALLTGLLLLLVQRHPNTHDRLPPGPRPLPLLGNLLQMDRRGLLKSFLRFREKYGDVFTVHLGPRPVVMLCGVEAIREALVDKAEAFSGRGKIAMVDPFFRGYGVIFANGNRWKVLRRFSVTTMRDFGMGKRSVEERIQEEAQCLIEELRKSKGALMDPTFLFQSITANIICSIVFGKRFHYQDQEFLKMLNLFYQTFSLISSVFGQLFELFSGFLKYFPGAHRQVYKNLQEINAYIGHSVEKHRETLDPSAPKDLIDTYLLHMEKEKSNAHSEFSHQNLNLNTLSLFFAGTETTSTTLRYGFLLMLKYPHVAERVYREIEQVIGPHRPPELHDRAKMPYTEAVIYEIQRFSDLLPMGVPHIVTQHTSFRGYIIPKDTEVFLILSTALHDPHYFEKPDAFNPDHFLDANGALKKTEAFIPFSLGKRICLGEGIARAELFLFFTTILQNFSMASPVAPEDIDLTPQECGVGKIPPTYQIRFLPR
Put plainly: Drug metabolism assessed as human CYP2B6-mediated formation of 12-OHNVP at 10 uM pre-incubated for 30 mins followed by addition of NADPH regenerating reagents by uHPLC-MS analysis. The settings on record: recombinant enzyme. It counts as ADME. The gist of the method:
as §1

The next data set addresses T3, Cytochrome P450 2C8 (Homo sapiens, UniProt P10632).
T3 sequence (P10632 whole entry): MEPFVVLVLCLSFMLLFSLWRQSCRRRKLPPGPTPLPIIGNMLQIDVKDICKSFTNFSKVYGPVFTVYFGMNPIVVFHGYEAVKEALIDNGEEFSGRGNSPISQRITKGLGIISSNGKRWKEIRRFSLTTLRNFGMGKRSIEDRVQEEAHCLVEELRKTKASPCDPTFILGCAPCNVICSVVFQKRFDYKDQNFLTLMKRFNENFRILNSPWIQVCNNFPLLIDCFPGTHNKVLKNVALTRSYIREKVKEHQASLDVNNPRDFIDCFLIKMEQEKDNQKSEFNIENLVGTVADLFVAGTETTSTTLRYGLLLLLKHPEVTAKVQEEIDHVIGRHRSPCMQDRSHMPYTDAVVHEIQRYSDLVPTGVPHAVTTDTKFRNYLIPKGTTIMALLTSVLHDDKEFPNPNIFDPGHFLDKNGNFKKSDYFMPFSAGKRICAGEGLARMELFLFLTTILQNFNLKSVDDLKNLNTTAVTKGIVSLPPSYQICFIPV
Put plainly: Drug metabolism assessed as human CYP2C8-mediated formation of 12-OHNVP at 10 uM […] by uHPLC-MS analysis. It counts as ADME. The following applies: recombinant enzyme. The method in brief:
as §1

The next data set concerns Cytochrome P450. The data set is described as follows: Drug metabolism in human liver microsomes assessed as Cytochrome P450-mediated formation of 3-OHNVP formation at 5 to 400 uM in presence of NADPH regenerating reagents by uHPLC-MS/MS analysis. The class given is ADME. The method in brief:
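Pooled human liver microsomes (2.5 mg/mL) with NADPH-regenerating system, substrate 5–400 μM, 30 min at 37 °C, 0.1% DMSO (0.2% at 400 μM); 2- and 3-OH metabolites by uHPLC-MS/MS Orbitrap; three replicates, mean ± SD.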

Data set [1] concerns Hepatocyte. The data set is described as follows: Induction of change in Acy3 protein expression in C57BL/6J mouse primary hepatocytes at 400 uM incubated for 8 hrs by relative-quantitation label-free proteomics analysis relative to NVP. The class given is cell-based. The method in brief: (§2)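 Fresh primary hepatocytes from male C57BL/6J mice aged 8–13 weeks, adhered overnight, then given fresh medium containing compound (400 μM), NVP (400 μM) or vehicle (0.2% DMSO) for 8 h. Lysate reduced (DTT) and alkylated (iodoacetamide), acetone-precipitated and digested with trypsin. Label-free Top10 nanoLC-MS with precursor ion area quantitation; unpaired t test P values, Cohen's d effect size.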

Data set [2] concerns Hepatocyte. The data set is described as follows: Induction of change in 5-Mar protein expression in C57BL/6J mouse primary hepatocytes at 400 uM incubated for 8 hrs by relative-quantitation label-free proteomics analysis relative to NVP. It counts as cell-based. The gist of the method: as §2
For data set [3], the system named is Hepatocyte. The data set is described as follows: Induction of change in RBM39 protein expression in human primary hepatocytes at 10 uM incubated for 48 hrs by relative-quantitation label-free proteomics analysis relative to NVP. The class given is cell-based. The method in brief:
(§3)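 Cryoplateable pooled human hepatocytes (10 mixed-sex donors per pool; three pools), adhered overnight, then given fresh medium containing compound (10 μM), NVP (10 μM) or vehicle (0.1% DMSO) for 48 h. Lysate reduced (DTT) and alkylated (iodoacetamide), acetone-precipitated and digested with trypsin. Label-free Top10 nanoLC-MS with precursor ion area quantitation; unpaired t test P values, Cohen's d effect size.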

Data set [4] has as its system Hepatocyte. The data set is described as follows: Induction of change in ALAD protein expression in human primary hepatocytes at 10 uM incubated for 48 hrs by relative-quantitation label-free proteomics analysis relative to NVP. The class given is cell-based. The method in brief:
as §3

The test system of data set [5] is Hepatocyte. The data set is described as follows: Induction of change in TM9SF1 protein expression in human primary hepatocytes at 10 uM incubated for 48 hrs by relative-quantitation label-free proteomics analysis relative to NVP. It counts as cell-based. The gist of the method: as §3

Structures are written as SMILES.

For `[2H]C([2H])([2H])c1ccnc2c1NC(=O)c1cccnc1N2C1CC1`, the Drug metabolism result at Cytochrome P450 1A2, at Cytochrome P450 2B6, on Cytochrome P450 2C8 and with Cytochrome P450 was “Metabolite_Detected” in each case. Also, the “fold change (FC)” value in the data set with Hepatocyte [1] is 1.6; with Hepatocyte [2], -2.14; in the data set on Hepatocyte [3], 1.7; with Hepatocyte [4], -1.86; in the data set on Hepatocyte [5], -1.86.

The values above are taken from ChEMBL document CHEMBL4613248, “Twelfth-Position Deuteration of Nevirapine Reduces 12-Hydroxy-Nevirapine Formation and Nevirapine-Induced Hepatocyte Death” (J Med Chem, 2020).
